Here are results for four compounds from ChEMBL document CHEMBL1131125, “Effect of polyamine analogues on hypusine content in JURKAT T-cells” (J Med Chem, 1998).

Test [1] concerns Jurkat. As to the kind of experiment: Inhibitory activity against growth of JURKAT cells after 144h. It counts as functional, cell-based. The conditions noted are these: Homo sapiens. The method in brief:
(§1)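 JURKAT cells were grown in RPMI-1640 with 10% fetal calf serum, 2 mM L-glutamine and 1 mM aminoguanidine. Cells were counted electronically. IC50 is the concentration giving 50% of untreated growth, mean of at least two experiments.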

Test [2] has as its system Jurkat. As to the kind of experiment: % of spermidine (SPD) in JURKAT cells after 144 hr at 5 uM concentration. It counts as functional, cell-based. The conditions noted are these: Homo sapiens. The method in brief:
(§2)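 Log-phase JURKAT cells were treated with analogue for 144 h, at 2 μM for tetraamines or 5 μM for triamines. After two ice-cold RPMI-1640 washes, pellets were extracted with 1.2 N HClO4. Results are percent of untreated control, mean ± SD of 2–5 determinations run in triplicate.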

Test [3] has as its system Jurkat. As to the kind of experiment: competitive inhibition of [3H]SPD transport in JURKAT cells. It counts as functional, cell-based, Homo sapiens. The method in brief:
(§3)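 [3H]spermidine uptake rate into JURKAT cells was measured at six spermidine concentrations, without analogue and with analogue at 50, 25 and 10 μM. Lineweaver–Burk plots were used to assign the competitive mode and derive Ki. Values are means of two or three experiments.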

Test [4] deals with L1210. As to the kind of experiment: % of spermine (SPM) in L1210 cells after 48 hr at 100 uM concentration. It counts as functional, cell-based. The conditions noted are these: Mus musculus.
Test [5] concerns Jurkat. As to the kind of experiment: % of spermine (SPM) in JURKAT cells after 144 hr at 5 uM concentration. It counts as functional, cell-based. The note with it: Homo sapiens. The essentials:
as §2

In test [6] the test system is Jurkat. As to the kind of experiment: effect of compound on polyamine biosynthetic enzymes in JURKAT cells using AdoMetDC assay. It counts as functional, Homo sapiens.
Test [7] deals with L1210. As to the kind of experiment: Effect of compound on polyamine biosynthetic enzymes in L1210 cells using ODC assay. The test is classed as functional, Mus musculus.
Test [8] has as its system L1210. As to the kind of experiment: Activity of compound measured against L1210 cells. The test is classed as functional, cell-based, Mus musculus.
Test [9] deals with L1210. As to the kind of experiment: Effect of compound on polyamine biosynthetic enzymes in L1210 cells using AdoMetDC assay. It counts as functional, Mus musculus.
For test [10], the system named is L1210. As to the kind of experiment: % of spermidine (SPD) in L1210 cells after 48 hr at 100 uM concentration. It counts as functional, cell-based. The conditions noted are these: Mus musculus.
Test [11] relates to Jurkat. As to the kind of experiment: % of hypusine (Hpu) in JURKAT cells after 144 hr at 5 uM concentration. It counts as functional, cell-based. The conditions noted are these: Homo sapiens. The method in brief:
(§4)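 JURKAT cells in log-phase growth were exposed to analogue for 144 h, at 2 μM for the tetraamines or 5 μM for the triamines. Cells were washed twice with ice-cold RPMI-1640 and extracted with 1.2 N HClO4. Values are percent of untreated control, mean ± SD of 2–5 determinations, each in triplicate.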

In test [12] the test system is Jurkat. As to the kind of experiment: effect of compound on polyamine biosynthetic enzymes in JURKAT cells using ODC assay. The test is classed as functional, Homo sapiens.
In test [13] the test system is Jurkat. As to the kind of experiment: % of putrescine (PUT) in JURKAT cells after 144 hr at 5 uM concentration. It counts as functional, cell-based. The conditions noted are these: Homo sapiens. The method in brief:
as §2

Test [14] has as its system L1210. As to the kind of experiment: % of putrescine (PUT) in L1210 cells after 48 hr at 100 uM concentration. The test is classed as functional, cell-based. The note with it: Mus musculus.
Test [15] deals with L1210. As to the kind of experiment: effect of compound on polyamine biosynthetic enzymes in L1210 cells using AdoMetDC assay. The test is classed as functional, Mus musculus.
Test [16] has as its system L1210. As to the kind of experiment: effect of compound on polyamine biosynthetic enzymes in L1210 cells using ODC assay. It counts as functional, Mus musculus.
The subject of test [17] is Jurkat. As to the kind of experiment: inhibitory activity against growth of JURKAT cells after 144h. The note with it: Homo sapiens. It counts as functional, cell-based. The method in brief:
as §1

Test [18] deals with Jurkat. As to the kind of experiment: competitive inhibition of [3H]SPD transport by JURKAT cells. The test is classed as functional, cell-based, Homo sapiens. The essentials:
as §3

In test [19] the test system is L1210 (mouse). As to the kind of experiment: % of spermidine (SPD) in control cells after 72 hr at 2 uM concentration.
The test system of test [20] is L1210 (mouse). As to the kind of experiment: % of hypusine (Hpu) in control cells after 72 hr at 2 uM concentration.
The subject of test [21] is L1210. As to the kind of experiment: % of spermine (SPM) in L1210 cells after 48 hr at 10 uM concentration. The test is classed as functional, cell-based. The conditions noted are these: Mus musculus.
The subject of test [22] is L1210. As to the kind of experiment: % of putrescine (PUT) in L1210 cells after 48 hr at 10 uM concentration. It counts as functional, cell-based. The conditions noted are these: Mus musculus.
Test [23] deals with L1210 (mouse). As to the kind of experiment: % of putrescine (PUT) in control cells after 72 hr at 2 uM concentration.
The test system of test [24] is Jurkat. As to the kind of experiment: % of spermine (SPM) in JURKAT cells after 144 hr at 2 uM concentration. The note with it: Homo sapiens. It counts as functional, cell-based. The essentials: as §2
Test [25] relates to Jurkat. As to the kind of experiment: % of spermidine (SPD) in JURKAT cells after 144 hr at 2 uM concentration. The test is classed as functional, cell-based. The note with it: Homo sapiens. The method in brief: as §2
Test [26] concerns Jurkat. As to the kind of experiment: % of hypusine (Hpu) in JURKAT cells after 144 hr at 2 uM concentration. It counts as functional, cell-based. The conditions noted are these: Homo sapiens. The method in brief: as §4
The test system of test [27] is Jurkat. As to the kind of experiment: % of putrescine (PUT) in JURKAT cells after 144 h at 2 uM concentration. It counts as functional, cell-based. The conditions noted are these: Homo sapiens. The method in brief: as §2
The test system of test [28] is L1210 (mouse). As to the kind of experiment: % of spermine (SPM) in control cells after 72 hr at 2 uM concentration.
The subject of test [29] is L1210. As to the kind of experiment: % of spermidine (SPD) in L1210 cells after 48 hr at 10 uM concentration. It counts as functional, cell-based. The note with it: Mus musculus.
Test [30] relates to Jurkat. As to the kind of experiment: Competitive inhibition of [3H]SPD (spermidine) transport in JURKAT cells. It counts as functional, cell-based, Homo sapiens. The method in brief: as §3

In the test on Jurkat [1], `NCCCCCNCCCCN` yielded an IC50 of 70000 nM. For the same compound, the Level with Jurkat [2] came out at 0%; with L1210 [4], 53%; with Jurkat [5], 25.2%; in the test on L1210 [10] it was 0%; in the test with Jurkat [11], 80.2%; in the test on Jurkat [13], 0%. Moreover, the Level in the test with L1210 [14] is 0%. Further, the inhibition constant (Ki) in the test with Jurkat [3] amounted to 2800 nM; with L1210 [8] it was 1400 nM. In the test with Jurkat [6], the “AdoMetDC activity (% of control)” value is listed as 79.3%. Moreover, the Control in the test with L1210 [7] came to 19%; in the test on L1210 [9], 57%. Further, the “ODC activity (% of control)” value in the test with Jurkat [12] came out at 34.7%.

`NCCCCCNCCCCCN`: the Control is given as 88% in the test on L1210 [15] and 16% with L1210 [16]. Moreover, the Level is 1.1% in the test with Jurkat [2]; 33% in the test on L1210 [4]; 38.8% in the test on Jurkat [5]; 0% in the test on L1210 [10]; 86.4% in the test on Jurkat [11]; 0% with Jurkat [13]. This compound also showed a Level with L1210 [14] of 0%. The “AdoMetDC activity (% of control)” value with Jurkat [6] worked out at 84.9%. The results for the Ki with L1210 [8] and in the test on Jurkat [18] were 14000 nM and 13800 nM, respectively. In the test with Jurkat [17], this compound showed an IC50 of 1200 nM. Moreover, in the test with Jurkat [12], the “ODC activity (% of control)” value was determined as 53.3%.

Turning to `CCNCCCNCCCNCCCNCC` [BIS(ETHYL)NORSPERMINE], the Level with L1210 (mouse) [19] is 3.8%; in the test with L1210 (mouse) [20], 56.8%; with L1210 [21], 31%; with L1210 [22], 30%; in the test with L1210 (mouse) [23], 0%; in the test on Jurkat [24], 5.5%. Further, the Level with Jurkat [25] came to 9.2%; in the test on Jurkat [26], 58.9%; in the test with Jurkat [27], 0%; in the test with L1210 (mouse) [28], 13.4%; in the test on L1210 [29], 14%. Further, the Control turned out to be 42% in the test with L1210 [15] and 10% in the test on L1210 [16]. The “AdoMetDC activity (% of control)” value in the test on Jurkat [6] was 51.4%. For the same compound, the IC50 in the test with Jurkat [17] was 650 nM. For the same compound, the “ODC activity (% of control)” value in the test on Jurkat [12] is reported as 16.9%. In the test with Jurkat [18], this compound gave a Ki of 14400 nM.

Compound `CCNCCCCNCCCCNCCCCNCC` [DIETHYLHOMOSPERMINE] came in with an IC50 in the test on Jurkat [1] of 200 nM. For the same compound, the figures for the Control in the test with L1210 [15] and in the test on L1210 [7] were 41% and 7%, respectively. Besides, the Level was found to be 61% with L1210 [21]; 0% with L1210 [22]; 13.4% in the test on Jurkat [24]; 0% in the test with Jurkat [25]; 73.2% in the test with Jurkat [26]; 0% in the test with Jurkat [27]. The Level in the test on L1210 [29] is 0%. Further, in the test on Jurkat [6], the “AdoMetDC activity (% of control)” value is 61.6%. Also, the Ki stood at 2000 nM in the test with L1210 [8] and 8800 nM in the test on Jurkat [30]. Moreover, the “ODC activity (% of control)” value with Jurkat [12] worked out at 29.8%.
